B1: NELF-E aptamer (parent)
chain: CCCAACGACUGCCGAGCGAGAUUACGCUUGAGCGCCCCACUGAGGAUGCCCACGGGCGAUUGGGGCACGG

Variants of: B1
Assay: HiTS-RAP
Conditions: with NELF-E (Drosophila)
In short: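 Aptamer DNA templates bearing a T7 promoter and a ter site were sequenced on an Illumina GAIIx flowcell. T7 RNA polymerase then transcribed them in situ, and GST-Tus halted transcription over 30 minutes at 37°C. After a 30-minute room-temperature equilibration with NELF-E-mOrange at 0.064 to 1000 nM in HEPES binding buffer, clusters were imaged, using only the first binding curve. Intensities normalised to sequencing intensity were averaged per sequence and fitted with weighted Hill fits to give Kd, retaining only fits whose variance stayed under 1,000,000.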

Variant	Kd [nM]
CCCGACGAUUGCCGAGCGAGAUUACGCUUGAGCGCCCCACUGAGGAUGCCCACGGGCGAUUGGGGCACGG	5.95
CCCGACGAGUGCCGAGCGAGAUUACGCUUGAGCGCCCCACUGAGGAUGCCCACGGGCGAUUGGGGCACGG	5.74
CCCGACGAAUGCCGAGCGAGAUUACGCUUGAGCGCCCCACUGAGGAUGCCCACGGGCGAUUGGGGCACGG	6.66
CCCGACGACUGCCGAGCGAGAUUACGCUUGAGCGCCCCACUGAGGAUGCCCACGGGCGGUUGGGGCACGG	40
CCCGACGACUGCCGAGCGAGAUUACGCUUGAGCGCCCCACUGAGGAUGCCCACGGGCGUUUGGGGCACGG	113
CCCCACGACGGCCGAGCGAGAUUACGCUUGAGCGCCCCACUGAGGAUGCCCACGGGCGAUUGGGGCACGG	6.48
CCCCACGGCUGCCGAGCGAGAUUACGCUUGAGCGCCCCACUGAGGAUGCCCACGGGCGAUUGGGGCACGG	6.82
CCCCGCGACUGCCGAGCGAGAUUACGCUUGAGCGCCCCACUGAGGAUGCCCACGGGCGAUUGGGGCACGG	6.09
CCCGACGACUGCCGAGCGAGAUUACGCUUGGGCGCCCCACUGAGGAUGCCCACGGGCGAUUGGGGCACGG	7.17
CCCGACGACUGCCGAGCGAGAUUACGCUUGCGCGCCCCACUGAGGAUGCCCACGGGCGAUUGGGGCACGG	4.18
CCCGACGACUGCCGAGCGAGAUUACGCUUGUGCGCCCCACUGAGGAUGCCCACGGGCGAUUGGGGCACGG	6.57
CCCGACGACUGCCGAGCGAGAUUGCGCUUGAGCGCCCCACUGAGGAUGCCCACGGGCGAUUGGGGCACGG	6.26
CCCGACGACUGCCGAGCGAGAUUUCGCUUGAGCGCCCCACUGAGGAUGCCCACGGGCGAUUGGGGCACGG	6.89
CCCGACGACUGCCGAGCGCGAUUACGCUUGAGCGCCCCACUGAGGAUGCCCACGGGCGAUUGGGGCACGG	4.21
CCCGACGACUGCCGAGCGUGAUUACGCUUGAGCGCCCCACUGAGGAUGCCCACGGGCGAUUGGGGCACGG	6.08
CCCGACGACUGCCGAGCGGGAUUACGCUUGAGCGCCCCACUGAGGAUGCCCACGGGCGAUUGGGGCACGG	5.64
CCCGACGACUGCCGAGGGAGAUUACGCUUGAGCGCCCCACUGAGGAUGCCCACGGGCGAUUGGGGCACGG	5.57
CCCGACGACUGCCGAGUGAGAUUACGCUUGAGCGCCCCACUGAGGAUGCCCACGGGCGAUUGGGGCACGG	5.09
CCCGACGACUGCCGAGAGAGAUUACGCUUGAGCGCCCCACUGAGGAUGCCCACGGGCGAUUGGGGCACGG	4.31

Variant	Kd [nM]
CCCCACGACUGCCGAGCGAGAGUACGCUUGAGCGCCCCACUGAGGAUGCCCACGGGCGAUUGGGGCACGG	6.04
CCCCACGAGUGCCGAGCGAGAUUACGCUUGAGCGCCCCACUGAGGAUGCCCACGGGCGAUUGGGGCACGG	7.49
CCCGACGACUGCCGAGCGAGAUUACGCUUGAGCGCCCCACUGAGGAUGCCCACGGGCGAUUGGGGCUCGG	6.47
CCCGACGACUGCCGAGCGAGAUUACGCUUGAGCGCCCCACUGAGGAUGCCCACGGGCGAUUGGGGCGCGG	6.54
CCCGACGACUGCCGAGCGAGAUUACGCUUGAGCGCCCCACUGAGGAUGCCCACGGGCGAUUGGGGCCCGG	5.34
CCCGCCGACUGCCGAGCGAGAUUACGCUUGAGCGCCCCACUGAGGAUGCCCACGGGCGAUUGGGGCACGG	6.45
CCCGUCGACUGCCGAGCGAGAUUACGCUUGAGCGCCCCACUGAGGAUGCCCACGGGCGAUUGGGGCACGG	5.91
CCCGGCGACUGCCGAGCGAGAUUACGCUUGAGCGCCCCACUGAGGAUGCCCACGGGCGAUUGGGGCACGG	5.81
CCCGACGACUGCCGAGCGAGAUUACGCUUGAGCGCCCCACUGAGGAUGCCCACGGGCGAUUGGGGCACGG	5.08
CCCCACGACUGCCGAGCGAGAUUACGCUUGAGCGCCCCACUGAGGAUGCCCACGGGCGAUUGGGGCACGG	6.33
CCCCACGACUGCCGAGCGAGAUGACGCUUGAGCGCCCCACUGAGGAUGCCCACGGGCGAUUGGGGCACGG	7.29
CCCCACGACUGCCGAGCGAGAUUGCGCUUGAGCGCCCCACUGAGGAUGCCCACGGGCGAUUGGGGCACGG	7.08
CCCGACGACUGCCGGGCGAGAUUACGCUUGAGCGCCCCACUGAGGAUGCCCACGGGCGAUUGGGGCACGG	4.97
CCCGACGACUGCCGUGCGAGAUUACGCUUGAGCGCCCCACUGAGGAUGCCCACGGGCGAUUGGGGCACGG	6.63
CCCCAGGACUGCCGAGCGAGAUUACGCUUGAGCGCCCCACUGAGGAUGCCCACGGGCGAUUGGGGCACGG	8.66
CCCGACGACUGCCGAGCGAGAUUACGAUUGAGCGCCCCACUGAGGAUGCCCACGGGCGAUUGGGGCACGG	5.54
CCCGACGACUGCGGAGCGAGAUUACGCUUGAGCGCCCCACUGAGGAUGCCCACGGGCGAUUGGGGCACGG	5.3
CCCGACGACUGCAGAGCGAGAUUACGCUUGAGCGCCCCACUGAGGAUGCCCACGGGCGAUUGGGGCACGG	5.91
CCCGACGACUGCUGAGCGAGAUUACGCUUGAGCGCCCCACUGAGGAUGCCCACGGGCGAUUGGGGCACGG	4.78
